# Results as given in ChEMBL document CHEMBL2321751, “Optimization of chloronitrobenzamides (CNBs) as therapeutic leads for human African trypanosomiasis (HAT)” (J Med Chem, 2013).
# pEC50: −log10 of the molar value.
# Legend:
# [1] = Kinetic solubility of the compound in PBS buffer at pH 7.4 after 18 hrs by UV spectrophotometric analysis; format: physicochemical; details: for solubility kinetic at 18 h: PBS buffer, pH 7.4, read-out: Kinetic_solubility
# Method in brief: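 Compound from a 10 mM stock was added to PBS pH 7.4 and left 18 h at room temperature. The suspension was filtered, and the filtrate was mixed 1:1 with 1-propanol. Solubility was derived from UV spectrum AUC (250–500 nm) relative to a 1-propanol/PBS reference. Run in triplicate.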
# Raji = assay: Cytotoxicity against human Raji cells after 72 hrs by Cell Titre Glo assay; format: cell-based
# Method in brief: (§1)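 Human cells grown to 80% confluence were plated in 384-well format and received compound dilutions by pin tool. After 72 h at 37 °C in 5% CO2, viability was measured by CellTiter-Glo luminescence.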
# BJ = assay: Cytotoxicity against human BJ cells after 72 hrs by Cell Titre Glo assay; format: cell-based; method in brief: as §1
# HEK293 = assay: Cytotoxicity against HEK293 cells after 72 hrs by Cell Titre Glo assay; format: cell-based; details: Homo sapiens, HEK293, 72 h; method in brief: as §1
# HepG2 = assay: Cytotoxicity against human HepG2 cells after 72 hrs by Cell Titre Glo assay; format: cell-based; details: HepG2, 72 h; method in brief: as §1
# [2] = system: Trypanosoma brucei brucei; assay: Antitrypanosomal activity against Trypanosoma brucei brucei 221 after 48 hrs by Cell Titre Glo assay; format: functional, organism-based; details: Trypanosoma brucei, 221, 48 h
# Method in brief: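 Bloodstream-form parasites grown in HMI-9 with 10% heat-inactivated FBS, 10% Serum Plus and penicillin/streptomycin at 37 °C, 5% CO₂, to 1 × 10⁶ cells/mL. Diluted to 1 × 10⁴ cells/mL, then dosed with a DMSO dilution series by pin transfer. Incubated 48 h at 37 °C, 5% CO₂. Viability read by CellTiter-Glo luminescence. EC₅₀ from a variable-slope sigmoidal fit. Mean of six replicates, errors as 95% CI.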
# [3] = Permeability of the compound at pH 7.4 by PAMPA; format: ADME; details: for Papp: PAMPA, read-out: permeability; for permeability: pampa, BLD = below limit of detection
# Method in brief: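 Compound (10 mM DMSO stock) was diluted in system solution buffer pH 7.4 and placed in the donor chamber of a PAMPA sandwich whose membrane was coated with GIT lipid. Acceptor buffer filled the acceptor chamber, and the assembly was stirred for 30 min. Donor and acceptor UV spectra (250–500 nm) were compared with a reference to give the permeability coefficient. Run in triplicate.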
Compound,solubility kinetic at 18 h [1],pEC50 (Raji),pEC50 (BJ),pEC50 (HEK293),pEC50 (HepG2),pEC50 [2],Papp [3],permeability [3],"Kinetic_solubility ([1]; buffer, pH 7.4, 18 h, BLD = below limit of detection)"
O=C(Nc1ccc(F)c(-c2nc3ccccc3o2)c1)c1cc([N+](=O)[O-])ccc1Cl,0.27 µM,< 4.60,< 4.60,< 4.60,< 4.60,6.77,366 ×10⁻⁶ cm/s,,
COc1ccc(NC(=O)c2cc([N+](=O)[O-])ccc2Cl)cc1-c1nc2ccccc2s1,0.26 µM,< 4.60,< 4.60,< 4.60,< 4.60,5.44,,BLD,
Cc1cc(NC(=O)c2cc([N+](=O)[O-])ccc2Cl)cc(-c2nc3ccccc3s2)c1O,0.43 µM,< 4.60,< 4.60,< 4.60,< 4.60,< 5.00,48 ×10⁻⁶ cm/s,,
O=C(Nc1ccc(O)c(-c2nc3ccccc3s2)c1)c1cc([N+](=O)[O-])ccc1Cl,0.023 µM,< 4.60,< 4.60,< 4.60,< 4.60,< 4.48,,BLD,
O=C(Nc1cc(-c2nc3ccccc3s2)ccc1Cl)c1cc([N+](=O)[O-])ccc1Cl,0.1 µM,< 4.60,< 4.60,< 4.60,< 4.60,6.62,,BLD,
O=C(Nc1ccc(Cl)c(-c2nc3ccccc3s2)c1)c1cc([N+](=O)[O-])ccc1Cl,0.41 µM,< 4.60,< 4.60,< 4.60,< 4.60,6.49,3 ×10⁻⁶ cm/s,,
COc1cc(Cl)c(C(=O)Nc2cccc(-c3nc4ccccc4s3)c2)cc1[N+](=O)[O-],0.01 µM,< 4.60,< 4.60,< 4.60,< 4.60,6.48,12 ×10⁻⁶ cm/s,,
Cc1ccc(-c2nc3ccccc3s2)cc1NC(=O)c1cc([N+](=O)[O-])c(N(C)C)cc1Cl,0.03 µM,< 4.60,< 4.60,< 4.60,< 4.60,6.33,< 1 ×10⁻⁶ cm/s,,
Cc1ccc(-c2nc3ccccc3s2)cc1NC(=O)c1cc([N+](=O)[O-])c(N2CCC(C(=O)O)CC2)cc1Cl,0.59 µM,< 4.60,< 4.60,< 4.60,< 4.60,6.30,17 ×10⁻⁶ cm/s,,
CCOC(=O)Cc1cc(Cl)c(C(=O)Nc2cc(-c3nc4ccccc4s3)ccc2C)cc1[N+](=O)[O-],0.19 µM,< 4.60,< 4.60,< 4.60,< 4.60,6.28,10 ×10⁻⁶ cm/s,,
COc1ccc(-c2nc3ccccc3s2)cc1NC(=O)c1cc([N+](=O)[O-])c(N2CCC(C(=O)O)CC2)cc1Cl,0.21 µM,< 4.60,< 4.60,< 4.60,< 4.60,6.19,5 ×10⁻⁶ cm/s,,
COC(=O)C1CCN(c2cc(Cl)c(C(=O)Nc3cc(-c4nc5ccccc5s4)ccc3OC)cc2[N+](=O)[O-])CC1,0.17 µM,< 4.60,< 4.60,< 4.60,< 4.60,6.14,< 1 ×10⁻⁶ cm/s,,
Cc1ccc(-c2nc3ccccc3s2)cc1NC(=O)c1cc([N+](=O)[O-])c(N2CCCCC2)cc1Cl,,< 4.60,< 4.60,< 4.60,< 4.60,6.14,< 1 ×10⁻⁶ cm/s,,BLD
O=C(O)COc1cc(Cl)c(C(=O)Nc2cccc(-c3nc4ccccc4s3)c2)cc1[N+](=O)[O-],6.7 µM,< 4.60,< 4.60,< 4.60,< 4.60,6.10,< 1 ×10⁻⁶ cm/s,,
